Values after ≈ are worked out from the molar mass of the structure shown. Active and inactive are the calls of the source. The rule behind the calls is not given here.
Assays:
Format in all cases: functional
[1] = tested on: Staphylococcus epidermidis; test: Antibacterial activity against Staphylococcus epidermidis RCMB 010024 assessed as growth inhibition after 24 hrs by twofold serial dilution method; conditions: RCMB 010024, 24 h
Summary of the method: (§1)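 Broth microdilution in Müller–Hinton broth, 96-well plates. Only compounds giving disc-diffusion zones >10 mm were tested. DMF stocks (1000 µg/mL) were diluted twofold to a final 500–0.007 µg/mL, with about 10^6 CFU/mL bacteria. Sealed plates ran 24 h at 37 °C in a humid chamber. MIC was the lowest concentration with no visible turbidity. DMF and uninoculated-medium controls were included.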

Klebsiella pneumoniae = test: Antibacterial activity against Klebsiella pneumoniae RCMB 010093 assessed as growth inhibition after 24 hrs by twofold serial dilution method; summary of the method: as §1
Aspergillus clavatus = test: Antifungal activity against Aspergillus clavatus RCMB 02593 assessed as growth inhibition after 48 hrs by twofold serial dilution method; conditions: RCMB 02593, 48 h
Summary of the method: (§2)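 Fungi were tested by microdilution in Sabouraud liquid medium. Only compounds with disc-diffusion zones >10 mm went on to this test. DMF stocks (1000 µg/mL) were serially diluted twofold to 500–0.007 µg/mL. Sealed plates were held 48 h at 25 °C in a humid chamber. MIC was the lowest concentration without visible turbidity. DMF and uninoculated-medium controls ran in parallel.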

Talaromyces marneffei = test: Antifungal activity against Penicillium marneffei RCMB 01267 assessed as growth inhibition after 48 hrs by twofold serial dilution method; summary of the method: as §2
Neisseria gonorrhoeae = test: Antibacterial activity against Neisseria gonorrhoeae RCMB 010076 assessed as growth inhibition after 24 hrs by twofold serial dilution method; summary of the method: as §1
Streptococcus pyogenes = test: Antibacterial activity against Streptococcus pyogenes RCMB 010015 assessed as growth inhibition after 24 hrs by twofold serial dilution method; summary of the method: as §1
Aspergillus fumigatus = test: Antifungal activity against Aspergillus fumigatus RCMB 02564 assessed as growth inhibition after 48 hrs by twofold serial dilution method; conditions: RCMB 02564, 48 h; summary of the method: as §2
[2] = tested on: Staphylococcus epidermidis; test: Ratio of ampicillin MIC to compound MIC for Staphylococcus epidermidis RCMB 010024
Geotrichum candidum = test: Antifungal activity against Geotricum candidum RCMB 05096 assessed as growth inhibition after 48 hrs by twofold serial dilution method; conditions: RCMB 05096, 48 h; summary of the method: as §2
Pseudomonas aeruginosa = test: Antibacterial activity against Pseudomonas aeruginosa RCMB 010043 assessed as growth inhibition after 24 hrs by twofold serial dilution method; summary of the method: as §1
Candida albicans = test: Antifungal activity against Candida albicans RCMB 05035 assessed as growth inhibition after 48 hrs by twofold serial dilution method; summary of the method: as §2
Enterococcus faecalis = test: Antibacterial activity against Enterococcus faecalis RCMB 010068 assessed as growth inhibition after 24 hrs by twofold serial dilution method; summary of the method: as §1
Bacillus subtilis = test: Antibacterial activity against Bacillus subtilis RCMB 010063 assessed as growth inhibition after 24 hrs by twofold serial dilution method; conditions: RCMB 010063, 24 h; summary of the method: as §1
Proteus vulgaris = test: Antibacterial activity against Proteus vulgaris RCMB 010085 assessed as growth inhibition after 24 hrs by twofold serial dilution method; summary of the method: as §1
Shigella flexneri = test: Antibacterial activity against Shigella flexneri RCMB 0100542 assessed as growth inhibition after 24 hrs by twofold serial dilution method; summary of the method: as §1
Staphylococcus aureus = test: Antibacterial activity against Staphylococcus aureus RCMB 010027 assessed as growth inhibition after 24 hrs by twofold serial dilution method; conditions: RCMB 010027, 24 h; summary of the method: as §1

Row | Molecule | MIC [1] [µg/mL] | MIC (Klebsiella pneumoniae; RCMB 010093, 24 h) [µg/mL] | MIC (Aspergillus clavatus) [µg/mL] | MIC (Talaromyces marneffei; RCMB 01267, 48 h) [µg/mL] | MIC (Neisseria gonorrhoeae; RCMB 010076, 24 h) [µg/mL] | MIC (Streptococcus pyogenes; RCMB 010015, 24 h) [µg/mL] | MIC (Aspergillus fumigatus) [µg/mL] | MIC (Geotrichum candidum) [µg/mL] | MIC (Pseudomonas aeruginosa; RCMB 010043, 24 h) [µg/mL] | MIC (Candida albicans; RCMB 05035, 48 h) [µg/mL] | MIC (Enterococcus faecalis; RCMB 010068, 24 h) [µg/mL] | MIC (Bacillus subtilis) [µg/mL] | MIC (Proteus vulgaris; RCMB 010085, 24 h) [µg/mL] | MIC (Shigella flexneri; RCMB 0100542, 24 h) [µg/mL] | MIC (Staphylococcus aureus) [µg/mL] | MIC (Klebsiella pneumoniae) | MIC (Neisseria gonorrhoeae) | MIC (Streptococcus pyogenes) | MIC (Pseudomonas aeruginosa) | MIC (Shigella flexneri) | also measured
1 | CC(=O)c1sc(-c2cccnc2)nc1C | 0.24 (≈ 1.1 µM) | 0.48 (≈ 2.2 µM) | 3.9 (≈ 17.9 µM) | 3.9 (≈ 17.9 µM) | 15.6 (≈ 71.6 µM) | 3.9 (≈ 17.9 µM) | 1.95 (≈ 8.93 µM) | 0.48 (≈ 2.2 µM) | 500 (≈ 2290 µM) | 7.81 (≈ 35.8 µM) | 7.81 (≈ 35.8 µM) | 0.06 (≈ 0.275 µM) | 3.9 (≈ 17.9 µM) | 3.9 (≈ 17.9 µM) | 0.24 (≈ 1.1 µM) | – | – | – | – | – | Ratio [2]: 2
2 | Cc1nc(-c2cccnc2)sc1C1=NNC(c2ccc(F)cc2F)C1 (stereo unspecified) | 125 (≈ 351 µM) | – | 125 (≈ 351 µM) | 250 (≈ 701 µM) | – | – | 125 (≈ 351 µM) | 125 (≈ 351 µM) | – | – | 125 (≈ 351 µM) | 62.5 (≈ 175 µM) | – | – | 125 (≈ 351 µM) | inactive | inactive | inactive | inactive | inactive | MIC (Candida albicans): inactive; MIC (Proteus vulgaris): inactive
3 | CC1(C)S[C@@H]2[C@H](NC(=O)[C@H](N)c3ccccc3)C(=O)N2[C@H]1C(=O)O [AMPICILLIN] | 0.48 (≈ 1.37 µM) | – | – | – | – | 0.24 (≈ 0.687 µM) | – | – | – | – | 1.95 (≈ 5.58 µM) | 0.007 (≈ 0.02 µM) | – | – | 0.06 (≈ 0.172 µM) | – | – | – | – | – | –
4 | Cc1nc(-c2cccnc2)sc1C(=O)/C=C/c1ccc(F)cc1F | 31.2 (≈ 91.3 µM) | 31.2 (≈ 91.3 µM) | 125 (≈ 365 µM) | 62.5 (≈ 183 µM) | – | – | 62.5 (≈ 183 µM) | 62.5 (≈ 183 µM) | – | 500 (≈ 1460 µM) | 250 (≈ 730 µM) | 15.6 (≈ 45.7 µM) | 62.5 (≈ 183 µM) | – | 31.2 (≈ 91.3 µM) | – | inactive | inactive | inactive | inactive | –
5 | GENTAMICIN | – | – | – | – | – | – | – | – | – | – | – | – | – | – | – | 0.24 µg/mL | 7.81 µg/mL | – | 31.2 µg/mL | 0.48 µg/mL | MIC (Proteus vulgaris): 1.95 µg/mL
6 | COc1ccc(/C=C/C(=O)c2sc(-c3cccnc3)nc2C)cc1 | 3.9 (≈ 11.6 µM) | 3.9 (≈ 11.6 µM) | 31.2 (≈ 92.9 µM) | 7.81 (≈ 23.2 µM) | 125 (≈ 372 µM) | 31.2 (≈ 92.9 µM) | 15.6 (≈ 46.5 µM) | 7.81 (≈ 23.2 µM) | 250 (≈ 743 µM) | 62.5 (≈ 186 µM) | 62.5 (≈ 186 µM) | 1.95 (≈ 5.8 µM) | 7.81 (≈ 23.2 µM) | 7.81 (≈ 23.2 µM) | 3.9 (≈ 11.6 µM) | – | – | – | – | – | –
7 | O=c1oc2ccccc2cc1-c1csc(-c2cccnc2)n1 | 3.9 (≈ 12.7 µM) | 7.81 (≈ 25.5 µM) | 15.6 (≈ 51 µM) | 31.2 (≈ 102 µM) | 62.5 (≈ 204 µM) | 7.81 (≈ 25.5 µM) | 15.6 (≈ 51 µM) | 15.6 (≈ 51 µM) | 62.5 (≈ 204 µM) | 125 (≈ 408 µM) | 62.5 (≈ 204 µM) | 3.9 (≈ 12.7 µM) | 15.6 (≈ 51 µM) | 1.95 (≈ 6.37 µM) | 7.81 (≈ 25.5 µM) | – | – | – | – | – | –
8 | CC(=O)Nc1ccc(-c2csc(-c3cccnc3)n2)cc1 | 1.95 (≈ 6.6 µM) | – | 15.6 (≈ 52.9 µM) | – | – | – | 7.81 (≈ 26.4 µM) | 7.81 (≈ 26.4 µM) | – | – | – | 0.97 (≈ 3.28 µM) | – | – | 3.9 (≈ 13.2 µM) | inactive | inactive | inactive | inactive | inactive | MIC (Talaromyces marneffei): inactive; MIC (Candida albicans): inactive; MIC (Enterococcus faecalis): inactive; MIC (Proteus vulgaris): inactive

From ChEMBL document CHEMBL2331482, “Synthesis of some new 2-(3-pyridyl)-4,5-disubstituted thiazoles as potent antimicrobial agents” (2013)
